The term MIC denotes the least concentration at which growth counts as inhibited. Read a low MIC as a more susceptible organism. Broadly, the MIC99 is an inhibitory concentration at the 99% level, which refers to growth in some studies and to a panel of isolates in others. Usually IC50 stands for the concentration that gives 50% inhibition. Low readings indicate inhibition by little substance, high ones a need for much substance.

In brackets after ≈: the same amount, converted by molar mass. Activity calls are given as the source filed them. The calls are words filed in the database; no cut-off is given here.

The values below come from ChEMBL document CHEMBL1944585, “Design, synthesis, and evaluation of thiol-activated sources of sulfur dioxide (SO₂) as antimycobacterial agents” (J Med Chem, 2012).

Data set [1] can be described thus: Prodrug activation of compound assessed as sulphur dioxide formation at 100 uM after 30 mins in phosphate buffer at pH 7.4 by pararosaniline-based colorimetric assay in presence of cysteine. The conditions noted are these: pH 7.4, 0.5 h. The method, boiled down:
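Sulfite detection: 900 μL p-rosaniline dye plus 50 μL saturated HgCl2 plus 50 μL sample, kept in the dark 15 min until violet colour developed, then absorbance read.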

The nature of data set [2]: Prodrug activation of compound assessed as sulphur dioxide formation at 100 uM after 4 hrs in phosphate buffer at pH 7.4 by pararosaniline-based colorimetric assay in presence of cysteine. The conditions noted are these: pH 7.4, 4 h.
For data set [3], the system named is Mycobacterium tuberculosis. In words: Antimycobacterial activity against Mycobacterium tuberculosis H37Rv by ten-fold serial dilution method. The class given is functional. The gist of the method: (§1)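 Agar dilution: ten-fold serial dilutions incorporated into Middlebrook 7H11 agar with OADC. Inoculum from fresh 7H11 slants, adjusted to 1 mg mL−1 wet weight in 0.05% Tween 80 saline, diluted 10−2 (approx. 10^7 cfu mL−1); 5 μL spotted per tube. 37 °C, read at 28 days. MIC = lowest concentration giving complete growth inhibition.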

In data set [4] the test system is Mycobacterium tuberculosis. In words: Antimycobacterial activity against Mycobacterium tuberculosis H37Rv assessed as growth inhibition at 100 ug/ml by ten-fold serial dilution method. The class given is functional, organism-based. The method, boiled down:
as §1

For data set [5], the system named is Mycobacterium tuberculosis. In words: Antimycobacterial activity against Mycobacterium tuberculosis H37Rv assessed as growth inhibition at 2 ug/ml by ten-fold serial dilution method in presence of cysteine. The class given is functional, organism-based. The gist of the method:
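Test material was a cysteine mixture in pH 7.4 buffer, taken about 2 h after mixing and tested at 2 μg mL−1. Run on 7H11-OADC agar against H37Rv: inoculum approx. 10^7 cfu mL−1, 5 μL spotted, 37 °C, read at 28 days for complete growth inhibition.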

Another data set concerns HEK293. The data set can be described thus: Cytotoxicity against human HEK293 cells after 72 hrs by XTT assay. The class given is cell-based. To be noted: HEK293, 72 h.
Data set [6] is described as follows: Selectivity index, ratio of IC50 for HEK293 cells to MIC for Mycobacterium tuberculosis H37Rv. The class given is functional.

With `O=S(=O)(NCc1ccccc1)c1ccccc1`, the Drug degradation in data set [1] was 0 µM. Also, the Drug degradation entry in data set [2] is on record as “Not Active”. In data set [3], the minimal inhibitory concentration (MIC) was above 100 µM and the MIC99 was above 50 µg/mL.

Consider `NCc1ccccc1` [BENZYLAMINE], for which, in data set [3], the MIC was above 250 µM and the MIC99 is above 100 µg/mL.

For `NNC(=O)c1ccncc1` [ISONIAZID], in data set [3], the lowest concentration to inhibit growth (MIC) was 0.37 µM (≈ 0.0507 µg/mL) and the MIC99 was found to be 0.05 µg/mL (≈ 0.365 µM).

With `O=[N+]([O-])c1ccc(S(=O)(=O)NCc2ccccc2)cc1`, the Drug degradation in data set [1] came out at 0 µM. The Drug degradation result in data set [2] was “Not Active”. Also, in data set [3], the minimal inhibitory concentration (MIC) was above 100 µM and the MIC99 is above 50 µg/mL.

Turning to `O=[N+]([O-])c1ccc(Cl)c([N+](=O)[O-])c1` [DINITROCHLOROBENZENE], the Drug degradation in data set [1] was 0 µM. Besides, in data set [3], it took 30.8 µM (≈ 6.24 µg/mL) to inhibit growth (MIC) and the MIC99 came out at 6.25 µg/mL (≈ 30.9 µM).

Consider `O=[N+]([O-])c1ccc(S(=O)(=O)Nc2cccc(F)c2)c([N+](=O)[O-])c1`, for which the Drug degradation in data set [1] is 24 µM. In data set [3], this compound returned an MIC of 73 µM (≈ 24.9 µg/mL) and an MIC99 of 25 µg/mL (≈ 73.3 µM).

On to `O=[N+]([O-])c1ccc(S(=O)(=O)Nc2ccccc2)c([N+](=O)[O-])c1`, for which, in data set [1], the Drug degradation was 55 µM. In data set [3], this compound registered an MIC of 9.7 µM (≈ 3.14 µg/mL) and an MIC99 of 3.13 µg/mL (≈ 9.68 µM).

As for `CNCc1ccccc1` [N-BENZYLMETHYLAMINE], in data set [3], the minimum inhibitory concentration (MIC) was above 250 µM and the MIC99 was above 100 µg/mL. For the same compound, the “growth inhibition (GI)” value in data set [4] is “inactive”.

On to `COC(=O)C(C)NS(=O)(=O)c1ccc([N+](=O)[O-])cc1[N+](=O)[O-]` (stereo unspecified), for which the Drug degradation in data set [1] turned out to be 93 µM. In data set [3], this compound showed a minimal inhibitory concentration (MIC) of 18.7 µM (≈ 6.23 µg/mL) and an MIC99 of 6.25 µg/mL (≈ 18.8 µM).

Consider `O=[N+]([O-])c1ccc(S(=O)(=O)N2CCCCC2)c([N+](=O)[O-])c1`, for which, in data set [1], the Drug degradation is 91 µM. In data set [3], this compound yielded an MIC of 2.5 µM (≈ 0.788 µg/mL) and an MIC99 of 0.78 µg/mL (≈ 2.47 µM).

Regarding `COC(=O)C1CCCN1S(=O)(=O)c1ccc([N+](=O)[O-])cc1[N+](=O)[O-]` (stereo unspecified), the Drug degradation in data set [1] turned out to be 83 µM. In data set [3], this compound showed a minimal inhibitory concentration (MIC) of 35 µM (≈ 12.6 µg/mL) and an MIC99 of 12.5 µg/mL (≈ 34.8 µM).

Turning to `O=[N+]([O-])c1ccccc1S(=O)(=O)NCc1ccccc1`, the Drug degradation is 0 µM in data set [1] and “Not Active” in data set [2]. In data set [3], the minimum inhibitory concentration (MIC) is above 100 µM. Besides, the MIC99 in data set [3] was above 50 µg/mL.

For the compound `O=S([O-])[O-].[Na+].[Na+]`, the “growth inhibition (GI)” value in data set [4] was “inactive”.

In the case of `CN(Cc1ccccc1)S(=O)(=O)c1ccc([N+](=O)[O-])cc1[N+](=O)[O-]`, the Drug degradation in data set [1] stood at 100 µM. In data set [3], this compound gave an MIC of 1.1 µM (≈ 0.386 µg/mL) and an MIC99 of 0.4 µg/mL (≈ 1.14 µM).

For `CCCN(Cc1ccccc1)S(=O)(=O)c1ccc([N+](=O)[O-])cc1[N+](=O)[O-]`, in data set [1], the Drug degradation came to 88 µM. In addition, in data set [3], the minimal inhibitory concentration (MIC) was found to be 8.25 µM (≈ 3.13 µg/mL) and the MIC99 stood at 3.13 µg/mL (≈ 8.25 µM).

As for `O=[N+]([O-])c1ccc(S(=O)(=O)N2CCOCC2)c([N+](=O)[O-])c1`, in data set [1], the Drug degradation was determined as 96 µM. In data set [3], this compound returned a minimal inhibitory concentration (MIC) of 19.6 µM (≈ 6.22 µg/mL) and an MIC99 of 6.25 µg/mL (≈ 19.7 µM).

Regarding `O=[N+]([O-])c1ccc(S(=O)(=O)NCc2ccccc2)c([N+](=O)[O-])c1`, the Drug degradation in data set [1] was 100 µM. In data set [3], this compound registered an MIC of 0.15 µM (≈ 0.0506 µg/mL) and an MIC99 of 0.05 µg/mL (≈ 0.148 µM). The “growth inhibition (GI)” value in data set [5] is “inactive”. This compound also had an IC50 in the data set with HEK293 of 7 µM. Further, in data set [6], the “Selectivity Index” value is listed as 47.

Take `O=[N+]([O-])c1ccc(NCc2ccccc2)c([N+](=O)[O-])c1`: in data set [1], the Drug degradation stood at 0 µM. In data set [3], the MIC is above 250 µM and the MIC99 was above 100 µg/mL.

Turning to `CN1CCN(S(=O)(=O)c2ccc([N+](=O)[O-])cc2[N+](=O)[O-])CC1`, the Drug degradation in data set [1] stood at 88 µM. Besides, in data set [3], it took 38 µM (≈ 12.6 µg/mL) to inhibit growth (MIC) and the MIC99 stood at 12.5 µg/mL (≈ 37.8 µM).

In the case of `COc1ccc(NS(=O)(=O)c2ccc([N+](=O)[O-])cc2[N+](=O)[O-])cc1`, the Drug degradation in data set [1] worked out at 79.5 µM. Further, in data set [3], the MIC amounted to 4.4 µM (≈ 1.55 µg/mL) and the MIC99 is 1.56 µg/mL (≈ 4.42 µM).

Take `CS(=O)(=O)NCc1ccccc1`: the Drug degradation in data set [1] amounted to 0 µM. Moreover, the Drug degradation entry in data set [2] is “Not Active”. In data set [3], this compound showed an MIC above 100 µM and an MIC99 above 50 µg/mL.
